GalR3 antag – antagonists of human GalR3 | AID 651719 | inhibition, % at 3 µM | O60755 | HEK293 GalR3-CNG cAMP membrane potential fluorescence; galR3 body fused to GalR1 C-terminus | actives 0.44% (n = 360,000);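 active = inhibition above the screen-wide average plus 3 SD, cut at about 13% in these data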;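 note: forskolin and galanin both at EC90 stimulate the cells; cAMP rise reported by CNG channel membrane potential dye signal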
Target sequence (O60755 1-299 limits assumed): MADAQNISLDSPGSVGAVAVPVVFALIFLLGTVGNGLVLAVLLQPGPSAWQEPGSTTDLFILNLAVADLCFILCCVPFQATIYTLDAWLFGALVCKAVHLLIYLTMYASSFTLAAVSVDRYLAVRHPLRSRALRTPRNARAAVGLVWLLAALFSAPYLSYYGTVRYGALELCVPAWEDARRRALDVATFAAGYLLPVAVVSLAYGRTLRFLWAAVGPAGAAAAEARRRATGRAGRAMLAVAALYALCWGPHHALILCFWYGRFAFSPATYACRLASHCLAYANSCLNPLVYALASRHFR
MsrA inh – bovine MsrA inhibition; purified bovine MsrA, absorbance read-out; inhibition, % at 15.5 µM; actives 0.75% (n = 360,000); in the data active = inhibition above about 4.5%
MsrA act – activators of bovine methionine sulfoxide reductase A | purified bovine MsrA, absorbance read-out | activation, % at 10.6 µM | actives 0.3% (n = 360,000) | AID 602163; in the data active = activation above about 7.5%
NadD block – inhibitors of Staphylococcus aureus NadD | actives 0.78% (n = 360,000) | inhibition, % at 20 µM | AID 602399 | purified NadD enzyme, colorimetric absorbance read-out; in the data active = inhibition above about 26%
NR2E3 ag-1 – agonists of human NR2E3 nuclear receptor. Q9Y5X4. CHO-S Gal4-NCOR/VP16-NR2E3 two-hybrid, luciferase. inhibition of corepressor binding, % at 3.98 µM. actives 0.35% (n = 360,000). AID 602229;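 active = inhibition above the mean of all tested compounds plus 3 SD, cut at about 70% in these data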;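 note: higher means lower luciferase signal from less NR2E3 corepressor binding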
Target sequence (Q9Y5X4 whole entry, looked up, the tested form may be a part): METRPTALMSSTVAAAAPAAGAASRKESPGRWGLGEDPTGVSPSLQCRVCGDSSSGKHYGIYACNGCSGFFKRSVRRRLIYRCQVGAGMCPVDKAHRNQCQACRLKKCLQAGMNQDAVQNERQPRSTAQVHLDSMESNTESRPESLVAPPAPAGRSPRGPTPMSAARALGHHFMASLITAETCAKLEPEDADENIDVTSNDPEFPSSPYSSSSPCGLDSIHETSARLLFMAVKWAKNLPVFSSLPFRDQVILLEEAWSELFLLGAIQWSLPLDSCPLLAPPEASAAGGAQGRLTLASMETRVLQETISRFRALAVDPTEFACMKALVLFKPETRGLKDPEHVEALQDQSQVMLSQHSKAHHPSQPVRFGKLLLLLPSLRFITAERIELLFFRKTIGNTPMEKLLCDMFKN
NR2E3 ag-2 – NR2E3 (human) agonism; GST-NR2E3/biotin-RetCOR TR-FRET, 1536-well; actives 0.12% (n = 320,000); inhibition of corepressor binding, % at 4.78 µM;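 active = percent inhibition above the cutoff of mean plus 3 SD of all tested compounds, set per screening campaign, cut at about 20% in these data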
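Material: NR2E3–RetCOR corepressor complex / Amount: 1.35 nM GST-NR2E3 / Medium: Tris pH 7.5 / Compound: single nominal compound dose of 4.8 µM / Incubation: 5 h at 4 °C / Technique: TR-FRET, Eu(K)-anti-GST donor, streptavidin-D2 acceptor, ex 340, em 617/671 nm / Read-out basis: percent loss of FRET ratio relative to control wells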
MsrA activ conf – confirmation of bovine methionine sulfoxide reductase A activators | shares compounds with MsrA act | purified bovine MsrA, absorbance read-out | activation, % at 10.6 µM | actives 12% (n = 1,000); in the data active = activation above about 4%;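 note: enzyme coupled to thioredoxin and thioredoxin reductase with NADPH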
Hits are given with their value; 0 = inactive; - = not tested or not shown. The list is not random: actives were taken first. Their share in the collection is about 2.5%.

SMILES | GalR3 antag | MsrA inh | MsrA act | NadD block | NR2E3 ag-1 | NR2E3 ag-2 | MsrA activ conf
CCCCCn1c(=O)c2ccccc2n2c(=S)[nH]nc12 | 0 | 0 | 9.6 | 0 | 0 | 0 | 0
COC(=O)N/N=C/c1cc(OC)c(O)c([N+](=O)[O-])c1 | 0 | 0 | 0 | 0 | 0 | 0 | -
CCN(CC)S(=O)(=O)c1ccc(N2CCCCC2)c(NC(=O)/C=C/c2ccc(OC)c(OC)c2)c1 | 0 | 0 | 15.3 | 0 | 0 | 0 | 0
COc1ccc(Cl)cc1NC(=O)CN(C)CC(=O)Nc1ccc(Br)cc1 | 0 | 0 | 8.9 | 0 | 0 | 0 | 0
Nc1ccc(/C=C/c2ccc3ncccc3c2)cc1 | 0 | 0 | 0 | 0 | 0 | 0 | -
Nn1c(SCC(=O)NC2CCCc3ccccc32)nnc1-c1cccs1 (stereo unspecified) | 0 | 0 | 8.7 | 0 | 0 | 0 | 0
CS(=O)(=O)N(CC(=O)N1CCOCC1)c1cccc(F)c1 | 0 | 0 | 9.2 | 0 | 0 | 0 | 0
O=S(=O)(NC1=NCCCCC1)c1ccc2ccccc2c1 | 0 | 0 | 9.0 | 0 | 0 | 0 | 0
O=[N+]([O-])c1cccc2c(N3CCCC3)ccnc12 | 0 | 0 | 19.6 | 0 | 0 | 0 | 11.7
COCCn1nnnc1CN1CCN(c2cccc(C(F)(F)F)c2)CC1 | 0 | 0 | 8.4 | 0 | 0 | 0 | 0
O=C(O)[C@@H]1Cc2ccccc2N1 | 0 | 0 | 8.2 | 0 | 0 | 0 | 0
c1ccc(Sc2nc(N3CCCCC3)nc(N3CCCCC3)n2)nc1 | 0 | 0 | 9.3 | 0 | 0 | 0 | 0
CO/N=C/c1ccc(N2CCCC2)c([N+](=O)[O-])c1 | 0 | 0 | 17.2 | 0 | 0 | 0 | 5.8
COc1ccc(-c2cnnc(N/N=C/c3ccc(O)cc3)n2)cc1 | 0 | 0 | 0 | 0 | 0 | 0 | -
Cc1nnc(N/N=C/c2ccccc2O)n1N | 0 | 0 | 8.8 | 0 | 0 | 0 | 0
O=S(=O)(Nc1ccccc1Cl)c1ccc(NS(=O)(=O)c2cccs2)cc1 | 0 | 0 | 7.7 | 0 | 0 | 0 | 0
CC(=O)Nc1ccc(S(=O)(=O)N2c3ccccc3NC(=O)CC2C)c(Cl)c1 (stereo unspecified) | 0 | 0 | 12.1 | 0 | 0 | 0 | 0
CSc1nsc(SCC(=O)Nc2ccccc2C(N)=O)n1 | 0 | 0 | 0 | 0 | 0 | 0 | -
CCOC(=O)c1cc(-c2csc(COc3ccc(Cl)cc3)n2)on1 | 0 | 0 | 0 | 0 | 0 | 0 | -
COc1ccc(N2CCN(C3CCN(S(=O)(=O)c4ccc(F)cc4)CC3)CC2)cc1 | - | 0 | 9.5 | 0 | 0 | 0 | 0
CN1CCCCC1CCN1c2ccccc2Sc2ccc(S(C)=O)cc21 (stereo unspecified) | 0 | 0 | 0 | 0 | 0 | 0 | -
CCCCOC(=O)CCn1c(=S)oc2ccccc21 | 0 | 0 | 20.7 | 0 | 0 | 0 | 0
Cc1cc(N2CCCC2=O)cc(C)c1S(=O)(=O)NCCOc1ccccc1 | 0 | 0 | 0 | 0 | 0 | 0 | -
NC1=C(Cl)C(=O)c2ccccc2C1=O | 0 | 0 | 18.1 | 0 | 0 | - | 12.2
COc1ccc(S(=O)(=O)N2CCC(C(=O)N3CCOCC3)CC2)cc1Cl | 0 | 0 | 8.0 | 0 | 0 | 0 | 0
SMILES | GalR3 antag | MsrA inh | MsrA act | NadD block | NR2E3 ag-1 | NR2E3 ag-2 | MsrA activ conf
CCCNC(=O)/C(C#N)=C1\N=C(NC(=O)c2ccco2)c2ccccc21 | 0 | 0 | 0 | 0 | 0 | 0 | -
CC(C(=O)N1CCCCC1)n1ncn2cccc2c1=O (stereo unspecified) | 0 | 0 | 19.8 | 0 | 0 | 0 | 0
COc1cc(Cl)ccc1OCc1cc(C(=O)N2C[C@]3(C)C[C@H]2CC(C)(C)C3)no1 | 0 | 0 | 0 | 0 | 0 | 0 | -
O=C1C(Cl)=C(NCCCO)C(=O)c2ccccc21 | 0 | 0 | 0 | 0 | 0 | 0 | -
COc1ccccc1CNC(=O)CCNC(=O)Cn1cnc2ccccc2c1=O | 0 | 0 | 8.8 | 0 | 0 | 0 | 0
Cc1cc(=S)[nH]c(=S)[nH]1 | 0 | 0 | 10 | 0 | 0 | 0 | 8.2
O=C(NC1(C(F)(F)F)N=C2SCCN2C1=O)C1CCCCC1 (stereo unspecified) | 0 | 0 | 7.8 | 0 | 0 | 0 | 0
OCCCCCCNc1ccc(CCO)cc1 | 0 | 0 | 8.6 | 0 | 0 | - | 0
O=C1C=C(OCCCl)CC(c2cccc(Cl)c2)O1 (stereo unspecified) | 0 | 0 | - | - | - | - | -
O=C(/C=C\Nc1ccc(Cl)cn1)c1ccc(Br)cc1 | 0 | 0 | 0 | 0 | 0 | 0 | -
O=C(COC(=O)C1(c2ccc(Cl)cc2)CCCC1)Nc1ncc(C(F)(F)F)cc1Cl | 0 | 0 | 8.8 | 0 | 0 | 0 | 0
CN(C)CCCn1c2c(c(SCC(=O)Nc3cccc4ccccc34)nc1=O)CCCC2 | 0 | 0 | 11.2 | 0 | 0 | 0 | 0
N#CC1=C2SCN(c3ccc(F)cc3)CN2C(=O)CC1c1cccc(F)c1 (stereo unspecified) | - | 0 | 0 | 0 | 0 | 0 | -
CCOC(=O)C1(Cc2ccccc2)CCN(Cc2csc(C(C)=O)c2)CC1 | 0 | 0 | 9.8 | 0 | 0 | 0 | 0
CCOC(=O)c1cccc(NC(=O)CSc2nnnn2CC)c1 | 0 | 0 | 0 | 0 | 0 | 0 | -
CCOC(=O)C1=C(C)N(C[C@@H]2CC[C@@H](Cc3ccc(-c4ccccc4)cc3)O2)C(=O)NC1c1ccc(C(F)(F)F)cc1 (stereo partly specified) | 0 | 0 | 0 | 0 | 0 | - | -
Cc1ccc(C(=O)NCC(=O)N2CCN(c3ncccn3)CC2)s1 | 0 | 0 | 9.2 | 0 | 0 | 0 | 0
COc1ccc(NC(=O)c2ccc([N+](=O)[O-])cc2[N+](=O)[O-])c(OC)c1 | 0 | 0 | 11.2 | 0 | 0 | 0 | 0
COc1ccc(Cl)cc1C(=O)CSc1nc(N)cc(N)n1 | 0 | 0 | 8.0 | 0 | 0 | 0 | 0
CC(=O)Oc1ccc(/C=C(\NC(=O)c2ccco2)C(=O)Nc2ccc(C(C)=O)cc2)cc1 | 0 | 0 | 0 | 0 | 0 | 0 | -
COc1cc(C)nc(N(Cc2ccccc2)S(=O)(=O)c2ccc(C)cc2)n1 | 0 | 0 | 0 | 0 | 0 | 0 | -
COC(=O)C1=C(C)N(C)C(C)=C(C(=O)OC)C1c1ccc(F)c(Br)c1 | 0 | 0 | 0 | 0 | 0 | 0 | -
CN(CC(=O)Nc1ccccc1N1CCOCC1)S(=O)(=O)c1ccc(Cl)cc1 | 0 | 0 | 8.0 | 0 | 0 | 0 | 5.5
CCCN1CCN(C(=O)CS(=O)(=O)Cc2nc(-c3cccc(OC)c3)oc2C)CC1 | 0 | 0 | 9.3 | 0 | 0 | 0 | 0
Cc1nnc(N/N=C\c2ccc(-c3ccccc3[N+](=O)[O-])o2)n1N | 0 | 0 | 17.5 | 0 | 0 | 0 | 0
COc1cc(/C=N/NC2=NCCCCC2)ccc1O | 0 | 0 | 0 | 0 | 0 | 0 | -
CCC(=O)NC1(C(F)(F)F)C(=O)NC(C)=C1C#N (stereo unspecified) | 0 | 0 | 0 | 0 | 0 | 0 | -
